In test [1] the test system is P388. Nature of the test: Antitumor activity was determined for 7-day average percent weight change against P-388 leukemia in mice at a dose of 30 mg/kg. It is filed as functional, Mus musculus. The essentials:
(§1)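 Male B6D2F1J mice implanted ip with 10⁶ P-388 cells on day 0; test agents given ip on days 1–4 (qd × 4) in sterile saline, or in 10% Tween 80 for the lipophilic thioether. Groups of 5 treated mice, with 10–17 untreated controls per experiment. Mice weighed on days 1 and 7 to give the 7-day weight change in g and %. Survival recorded in days as median and range.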

The test system of test [2] is P388. Nature of the test: Antitumor activity was determined for average 7-day weight change against P-388 leukemia in mice at a dose of 15 mg/kg. It is filed as functional, Mus musculus. The method, boiled down:
as §1

Test [3] concerns P388. Nature of the test: Percent increase in life span against P-388 leukemia in mice was determined at a dose of 15 mg/kg. It counts as functional. Conditions: Mus musculus. The essentials: (§2)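 Male B6D2F1J mice, 5 per dose group, received 10⁶ P-388 cells ip on day 0. Dosing was ip qd × 4 on days 1-4 in sterile saline, or 10% Tween 80 for the butyl thioether. Median survival times of treated (T) and untreated control (C, 10-17 mice) groups were compared: %ILS = [(T/C) − 1]100. Weights taken on days 1 and 7.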

In test [4] the test system is P388. Briefly: Antitumor activity was determined for median survival of mice against P-388 leukemia in mice at a dose of 15 mg/kg. It is filed as functional, Mus musculus. The essentials: as §1
Test [5] deals with P388. Nature of the test: Antitumor activity was determined for 7-day average percent weight change against P-388 leukemia in mice at a dose of 15 mg/kg. It is filed as functional, Mus musculus. The method, boiled down: as §1
In test [6] the test system is P388. Briefly: Antitumor activity was determined for median survival of mice against P-388 leukemia in mice at a dose of 30 mg/kg. It is filed as functional, Mus musculus. The essentials: as §1
Test [7] deals with P388. Nature of the test: Percent increase in life span against P-388 leukemia in mice was determined at a dose of 30 mg/kg. It counts as functional. As to conditions: Mus musculus. The essentials: as §2
In test [8] the test system is P388. Briefly: Antitumor activity was determined for average weight on day 1 against P-388 leukemia in mice at a dose of 15 mg/kg. It is filed as functional, Mus musculus. The method, boiled down: as §1
For the next test, the system named is L1210. Briefly: Evaluated for cytotoxicity against L1210 mouse leukemia cells. It counts as functional. Conditions: read-out: ID50 (the source's name). The method, boiled down:
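L1210 murine leukemia cells in Eagle's minimal essential medium with 15% fetal calf serum, streptomycin (100 μg/mL), penicillin (100 units/mL) and 0.05 mM 2-mercaptoethanol. Cells counted by Coulter counter after 48 h exposure. ID50 is the 50% growth-inhibitory dose. Triplicate assays, standard deviation ±10%.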

The test system of test [9] is P388. Nature of the test: Antitumor activity was determined for survival range of mice against P-388 leukemia in mice at a dose of 15 mg/kg. It is filed as functional, Mus musculus. The method, boiled down: as §1
In test [10] the test system is P388. Nature of the test: Antitumor activity was determined for average weight on day 1 against P-388 leukemia in mice at a dose of 30 mg/kg. It counts as functional, Mus musculus. The essentials: as §1
Test [11] has as its system P388. Briefly: Antitumor activity was determined for average 7-day weight change against P-388 leukemia in mice at a dose of 30 mg/kg. It is filed as functional, Mus musculus. The essentials: as §1
The subject of test [12] is P388. Nature of the test: Antitumor activity was determined for survival range of mice against P-388 leukemia in mice at a dose of 30 mg/kg. It is filed as functional, Mus musculus. The method, boiled down: as §1

Where only a bound is given, the exact number is not on record here.

Broadly, the ILS is the gain in survival time of treated over control animals, in per cent. A high value points to much gain in survival. On to `O=c1[nH]cc(F)c(=O)[nH]1` [FLUOROURACIL], for which the Weight change with P388 [1] is -13%; in the test on P388 [5], 2%. Besides, the Average weight was 0.4 g mouse-1 with P388 [2], 24.4 g mouse-1 in the test on P388 [8], 24.2 g mouse-1 in the test on P388 [10] and -3.2 g mouse-1 in the test on P388 [11]. This compound displayed an ILS at 15 mg/kg with P388 [3] of 73%. Moreover, the figures for the Survival median in the test with P388 [4] and in the test on P388 [6] were 19 and 21, respectively. This compound displayed an increase in lifespan (ILS) at 30 mg/kg with P388 [7] of 91%. Moreover, the IC50 in the test on L1210 was 1 µM. Moreover, the Survival range with P388 [9] is recorded as 15; in the test on P388 [12], 11.

Turning to `CCOC(=O)[C@H]1OC(n2cc(F)c(=O)[nH]c2=O)[C@H](O)[C@@H]1O` (some centres undefined), in the test on L1210, the IC50 is above 1000 µM.
